Data reported in ChEMBL document CHEMBL4406859, “Antitumor and antiviral activities of 4-substituted 1,2,3-triazolyl-2,3-dibenzyl-L-ascorbic acid derivatives” (Eur J Med Chem, 2019).

What was measured:
A549 = test: Antiproliferative activity against human A549 cells assessed as reduction in cell viability incubated for 72 hrs by MTT assay; format: functional, cell-based; conditions: A549, 72 h
How it was run: (§1)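 Cells (ATCC) grown in DMEM with 10 FBS, penicillin/streptomycin, 2 mM glutamine, 37 °C, 5 CO2. 5000 cells/well seeded; after 24 h, freshly prepared dilutions at five concentrations (0.01–100 μM) added for 72 h. MTT read-out; absorbance converted to percentage growth by NIH formulas. Two experiments in quadruplicate; IC50 by linear regression.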

HepG2 = test: Antiproliferative activity against human HepG2 cells assessed as reduction in cell viability incubated for 72 hrs by MTT assay; format: functional, cell-based; conditions: HepG2, 72 h; how it was run: as §1
HCT-116 = test: Antiproliferative activity against human HCT116cells assessed as reduction in cell viability incubated for 72 hrs by MTT assay; format: functional, cell-based; conditions: HCT-116, 72 h; how it was run: as §1
MCF7 = test: Antiproliferative activity against human MCF7 cells assessed as reduction in cell viability incubated for 72 hrs by MTT assay; format: functional, cell-based; conditions: MCF7, 72 h; how it was run: as §1
HFF = test: Cytotoxicity against human HFF cells assessed as reduction in cell viability incubated for 72 hrs by MTT assay; format: cell-based; how it was run: as §1
CFPAC-1 = test: Antiproliferative activity against human CFPAC-1 cells assessed as reduction in cell viability incubated for 72 hrs by MTT assay; format: functional, cell-based; conditions: Homo sapiens, CFPAC-1, 72 h; read-out: IC50; how it was run: as §1
HeLa = test: Antiproliferative activity against human HeLa cells assessed as reduction in cell viability incubated for 72 hrs by MTT assay; format: functional, cell-based; how it was run: as §1
SW-620 = test: Antiproliferative activity against human SW620 cells assessed as reduction in cell viability incubated for 72 hrs by MTT assay; format: functional, cell-based; conditions: SW-620, 72 h; how it was run: as §1

Row | SMILES | IC50 (A549) [µM] | IC50 (HepG2) [µM] | IC50 (HCT-116) [µM] | IC50 (MCF7) [µM] | IC50 (HFF) [µM] | IC50 (CFPAC-1) [µM] | IC50 (HeLa) [µM] | IC50 (SW-620) [µM]
1 | CCCCCCCCCCc1cn(C/C=C2\OC(=O)C(OCc3ccccc3)=C2OCc2ccccc2)nn1 | > 100 | > 100 | 98.8 | 72 | > 100 | > 100 | > 100 | 91.7
2 | COc1ccccc1-c1cn(C[C@H](O)[C@H]2OC(=O)C(OCc3ccccc3)=C2OCc2ccccc2)nn1 | > 100 | > 100 | > 100 | > 100 | 0.05 | > 100 | > 100 | > 100
3 | CC(C)(C)OC(=O)N1CCN(C(=S)SCc2cn(C[C@H](O)[C@H]3OC(=O)C(OCc4ccccc4)=C3OCc3ccccc3)nn2)CC1 | > 100 | > 100 | > 100 | > 100 | 0.06 | > 100 | > 100 | > 100
4 | O=C1O[C@H]([C@@H](O)Cn2cc(-c3cccc(O)c3)nn2)C(OCc2ccccc2)=C1OCc1ccccc1 | 59.9 | 62.7 | 42.9 | 51.8 | 39 | 54.1 |  | > 100
5 | O=C1O[C@H]([C@@H](O)Cn2cc(CCCCl)nn2)C(OCc2ccccc2)=C1OCc1ccccc1 | 29 | 35 | 36.1 | 24.5 | 27.1 | 58.8 | 36.7 | 68.5
6 | Cc1ccc(-c2cn(C[C@H](O)[C@H]3OC(=O)C(OCc4ccccc4)=C3OCc3ccccc3)nn2)cc1 | 8.69 | 8.77 | > 100 | > 100 | > 100 | > 100 | 25.5 | > 100
7 | O=C1O[C@H]([C@@H](O)Cn2cc(-c3cc(F)cc(F)c3)nn2)C(OCc2ccccc2)=C1OCc1ccccc1 | 41.2 | 11.6 | 48.2 | 27.7 | > 100 | 62.4 | 40.8 | > 100
8 | CCCCCc1ccc(-c2cn(C/C=C3\OC(=O)C(OCc4ccccc4)=C3OCc3ccccc3)nn2)cc1 | > 100 | > 100 | > 100 | > 100 | > 100 | > 100 | > 100 | > 100
9 | O=C1O[C@H]([C@@H](O)Cn2cc(CCO)nn2)C(OCc2ccccc2)=C1OCc1ccccc1 | > 100 | 68.1 | 72.7 | 63.4 | 58.5 | > 100 | 68.8 | > 100
10 | O=C1O[C@H]([C@@H](O)Cn2cc(-c3cc(C(F)(F)F)cc(C(F)(F)F)c3)nn2)C(OCc2ccccc2)=C1OCc1ccccc1 | 28.9 | 33.8 | 57.2 | 45.9 | 80.7 | 66.5 | 35.5 | 49.2
11 | O=C1O/C(=C\Cn2cc(-c3cc(C(F)(F)F)cc(C(F)(F)F)c3)nn2)C(OCc2ccccc2)=C1OCc1ccccc1 | > 100 | > 100 | > 100 | > 100 | > 100 | > 100 | > 100 | > 100
12 | O=C1O[C@H]([C@@H](O)Cn2cc(-c3ccc(Br)cc3)nn2)C(OCc2ccccc2)=C1OCc1ccccc1 | 0.75 |  | 9.42 | 5.62 | 5.1 | 5.83 | 3.91 | 3.76
13 | O=C1O/C(=C\Cn2cc(CCCCl)nn2)C(OCc2ccccc2)=C1OCc1ccccc1 |  | 81.1 | 66.8 | 23.6 | 94.1 | > 100 | 66.8 | 21.6
